From publication PMC10246574 (International Journal of Nanomedicine, 2023)
Converted amounts (≈) assume the structure as drawn.

How the values were obtained:
[1] = Cytotoxicity by MTT assay in HaCaT cells; type: cell-based; conditions: human, HaCaT cells (immortalized epidermal keratinocytes)
Procedure, shortened: (§1)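 Thawed cells grown in DMEM with 10% v/v fetal calf serum, 1 mM L-glutamine, penicillin and streptomycin at 37 °C, 5% CO2. Seeded at 3 × 10^5 (HaCaT) or 3.5 × 10^5 (Hs68) cells/well for 24 h. Treated with oil at 0–100 µg/mL for 48 h. MTT (5 mg/mL solution) added for 4 h; formazan dissolved in DMSO; A578 and A630.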

[2] = system: chorio-allantoic membrane of fertilized hen's eggs; experiment: Hen's egg chorio-allantoic membrane; conditions: for irritation score (IS): 30 µL applied, observed 300 s; for irritation category: from IS
Procedure, shortened: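 Fertilized hen's eggs (7–10 days) incubated at 37.5 ± 0.5 °C and 62.5 ± 7.5% humidity with rotation. Shell over the air cell opened, membrane moistened with saline and removed. 30 µL sample applied to the CAM. First hemorrhage, vascular lysis and coagulation timed over 300 s; IS = [(301−h)×5]/300 + [(301−l)×7]/300 + [(301−c)×9]/300. CAM also imaged at 0, 5 and 60 min. Controls: 1% w/v SLS and normal saline.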

[3] = Cytotoxicity by MTT assay in Hs68 cells; type: cell-based; conditions: human, Hs68 cells (foreskin fibroblasts)
Procedure, shortened: as §1

[4] = system: human skin; conditions: daily application under occlusive patch, human volunteers; cited from earlier work
[5] = system: rabbit skin; conditions: rabbits, ref Acid (1987) [48], cited from earlier work

Compound | IC20 at 48 h [1] | viability at 48 h, 100 µg/mL [1] | irritation score (IS) [2] | irritation signs on CAM after 60 min of exposure ([2]; 60 min) | irritation category [2] | IC20 at 48 h [3] | viability at 48 h, 100 µg/mL [3] | irritation of human skin [4] | primary irritation index (PII) ([5]; single insult occlusive patch test) | erythema ([5]; oleic acid after 24 h, palmitic acid after 2–24 h)
CCCCCCCCCCCCCCCC(=O)O [palmitic acid] | 100 µg/mL (≈ 390 µM) | 75.9 ± 3.5% | 0.0 ± 0.0 | vascular lysis was detected | no irritant effect | > 100 µg/mL | > 90% | not found to be irritating |  | 
CCCCC/C=C\C/C=C\CCCCCCCC(=O)O [linoleic acid] | 100 µg/mL (≈ 357 µM) | 73.8 ± 5.8% | 0.0 ± 0.0 |  | no irritant effect | > 100 µg/mL | > 90% | found to produce irritation |  | 
CCCCCCCCCCCCOS(=O)(=O)[O-].[Na+] [SLS, sodium lauryl sulphate] |  |  | 12.5 ± 0.3 |  | severe irritation |  |  |  |  | 
CCCCCCCC/C=C\CCCCCCCC(=O)O [oleic acid] | 100 µg/mL (≈ 354 µM) | 82.2 ± 6.1% | 0.0 ± 0.0 |  | no irritant effect | > 100 µg/mL | > 90% | not found to be irritating | 0.5 | moderate erythema
